Consider one compound from ChEMBL document CHEMBL1687886, “N-cyclic bay-substituted perylene G-quadruplex ligands have selective antiproliferative effects on cancer cells and induce telomere damage” (J Med Chem, 2011).

In series [1] the test system is Nucleic Acid. The experiment in a line: Stabilization of human duplex DNA T-loop assessed as change in melting temperature at 1 uM by FRET assay. In kind it is nucleic-acid assay.
For series [2], the system named is Nucleic Acid. The experiment in a line: Binding affinity to human 21-TT G-quadruplex DNA structure assessed as second step association constant by electrospray ionization mass spectrometry. The format is nucleic-acid assay. The gist of the method: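 ESI-MS in 150 mM ammonium acetate; DNA 5 μM final (per duplex or quadruplex unit); ligand at drug/DNA ratios 0.5 to 4. Methanol (15%) added just before injection, after binding equilibrium. K1 and K2 for 1:1 and 2:1 complexes, and % bound DNA, taken from relative peak intensities assuming equal response factors. At least three repeats.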

Series [3] has as its system BJ. The experiment in a line: Induction of DNA damage response in human BJ cells expressing SV40 early region EHLT assessed as phosphorylation of […] after 24 hrs by immunofluorescence method. The format is functional, cell-based. The gist of the method:
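BJ-EHLT and BJ-hTERT fibroblasts exposed to a range of concentrations for 24 h. Fixed in 2% formaldehyde, permeabilized in 0.25% Triton X-100, immunostained for γ-H2AX and 53BP1. Percentage of positive cells scored. Three independent experiments, SD.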

Series [4] concerns BJ. The experiment in a line: Cell cycle arrest in human BJ cells expressing TERT assessed as accumulation at G2/M stage at 0.5 uM after 48 hrs by propidium iodide staining based flow cytometry (reference value: 6%). The format is ADME. Background: Flow cytometry measures light scatter and fluorescence of single cells or particles in a stream.
For series [5], the system named is BJ. The experiment in a line: Growth inhibition of human BJ cells expressing SV40 early region EHLT at 0.5 uM on day 8 by trypan blue assay. The conditions noted are these: 192 h, read-out: GI. The format is functional. An outline of the steps:
(§1)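 Cells seeded at 5 ×10^4 per dish; compounds freshly dissolved and added to the medium 24 h after plating, at 0.5 μM or 3 μM (3 μM only for one derivative). Cell number by Coulter counting and viability by trypan blue exclusion daily, day 1 to day 8. Growth inhibition of treated vs untreated cells calculated at days 2, 4, 6 and 8. Representative experiments in quintuplicate, SD shown.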

Another series concerns PC-3. The experiment in a line: Antiproliferative activity against human PC3 after 2 to 8 days by trypan blue assay. In kind it is functional, cell-based. The gist of the method:
as §1

The test system of series [6] is BJ. The experiment in a line: Cell cycle arrest in human BJ cells expressing TERT assessed as accumulation at G0/G1 stage at 0.5 uM after 24 hrs by propidium iodide staining based flow cytometry (reference value: 61%). The format is ADME.
Series [7] has as its system Nucleic Acid. The experiment in a line: Binding affinity to human 21-TT G-quadruplex DNA structure at 1:1 DNA to calf thymus DNA ratio by competitive inhibition assay. In kind it is nucleic-acid assay. The arrangement: concentration or dose not given beside the values. The gist of the method: (§2)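 ESI-MS competition: quadruplex DNA and ligand each 5 μM final, plus calf thymus DNA at duplex/quadruplex ratios 1 and 5 (by phosphate concentration), in ammonium acetate. Percentage bound quadruplex and normalized bound quadruplex (N%) measured by mass spectrometry. SD over at least three independent experiments.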

Series [8] concerns BJ. The experiment in a line: Cell cycle arrest in human BJ cells expressing TERT assessed as accumulation at S stage at 0.5 uM after 72 hrs by propidium iodide staining based flow cytometry (reference value: 10%). In kind it is ADME.
Series [9] concerns BJ. The experiment in a line: Delocalization of TRF2 protein from […] in human BJ cells expressing SV40 early protein EHLT by chromatin immunoprecipitation assay. In kind it is functional, cell-based. An outline of the steps: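 BJ-EHLT cells treated 24 or 72 h. Formaldehyde-crosslinked chromatin immunoprecipitated with anti-TRF1, anti-TRF2 or anti-POT1; β-actin antibody as negative control. Precipitates blotted and probed for telomeric repeats (ALU probe as nonspecific). Densitometry gives percentage of precipitated DNA relative to input (10% and 1%). Four independent experiments, SD.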

In series [10] the test system is BJ. The experiment in a line: Cell cycle arrest in human BJ cells expressing TERT assessed as accumulation at G2/M stage at 0.5 uM after 24 hrs by propidium iodide staining based flow cytometry (reference value: 17%). In kind it is ADME.
Series [11] has as its system BJ. The experiment in a line: Cell cycle arrest in human BJ cells expressing TERT assessed as accumulation at S stage at 0.5 uM after 96 hrs by propidium iodide staining based flow cytometry (reference value: 9%). The format is ADME.
Series [12] relates to BJ. The experiment in a line: Cell cycle arrest in human BJ cells expressing TERT assessed as accumulation at G0/G1 stage at 0.5 uM after 72 hrs by propidium iodide staining based flow cytometry (reference value: 83%). The format is ADME.
The next series has as its system M14. The experiment in a line: Cytotoxicity against human M14 cells after 4 days by clonogenic assay relative to control. The conditions noted are these: M14, 96 h. In kind it is functional, cell-based. An outline of the steps:
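Clonogenic survival: cells seeded at 2 × 10^5 per dish and exposed for 4 days to 0.5-2 μM. Surviving fraction taken as absolute survival of treated over control. Four experiments, each in triplicate; mean with SD.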

Series [13] concerns Nucleic Acid. The experiment in a line: Binding affinity to human 21-TT G-quadruplex DNA structure at 1:5 DNA to calf thymus DNA ratio by competitive inhibition assay. In kind it is nucleic-acid assay. The arrangement: concentration or dose not given beside the values. The gist of the method: as §2
Series [14] relates to BJ. The experiment in a line: Induction of DNA damage response in human BJ cells expressing SV40 early protein EHLT assessed as accumulation of gamma-H2AX foci in S-phase by Hoechst staining based Leica deconvolution microscopic analysis. The format is functional. The gist of the method: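 BJ-EHLT cells co-immunostained for γ-H2AX and PCNA, nuclei counterstained with Hoechst, imaged by deconvolution microscopy. Percentages of γ-H2AX+/PCNA− and γ-H2AX+/PCNA+ nuclei scored. Mean of three independent experiments.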

Series [15] concerns BJ. The experiment in a line: Cell cycle arrest in human BJ cells expressing TERT assessed as accumulation at G0/G1 stage at 0.5 uM after 48 hrs by propidium iodide staining based flow cytometry (reference value: 80%). The format is ADME.
For series [16], the system named is BJ. The experiment in a line: Antiproliferative activity against human BJ cells expressing SV40 early region EHLT at 0.5 uM after 24 hrs by Coulter counter method. The format is functional, cell-based. The conditions noted are these: TDE = time-dependent effect, in the assay text read “after 2 to 8 days” for “after 24 hrs”. An outline of the steps: as §1

The source made the active and inactive calls. No cut-off for these calls is given here.

One may read the ΔTm as the shift of the melting midpoint relative to a reference. The IC50 is the concentration needed to halve the response being measured. Take `O=C1c2ccc3c4ccc5c6c(cc(N7CCCCC7)c(c7ccc(c2c37)C(=O)N1CCOCCN1CCCCC1)c64)C(=O)N(CCOCCN1CCCCC1)C5=O`: the ΔTm in the series with Nucleic Acid [1] is -0.2 °C. In the series on Nucleic Acid [2], the log Ks amounted to 5. The outcome with BJ [3] and with PC-3 was Active. In addition, the Activity in the series with BJ [4] worked out at 7.6%; with BJ [6], 62.8%; in the series with Nucleic Acid [7], 47%; in the series on BJ [8], 7.6%; in the series with BJ [10], 16.1%; with BJ [11], 1.5%. Moreover, the Activity with BJ [12] is 87.3%; with Nucleic Acid [13], 39%; in the series on BJ [14], 80%; in the series with BJ [15] it was 78.4%; in the series with BJ [16] it was “tde”. The inhibition of growth at 0.5 µM in the series with BJ [5] was determined as 50%. In the series with BJ [9], the result was inactive. The same compound came in with a half-maximal inhibitory concentration (IC50) in the series with M14 of 800 nM.
